Tested on: HEK-293T
Experiment: Multiplex assay against HEK293T;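 as to Population Tubulin-Different-Phenotype (%): share of the cells with healthy nuclei that show this phenotype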
Type: toxicity, cell-based
Settings: human
Method in brief: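 Cells stained live at seeding with Hoechst33342, BioTracker Green Microtubule Cytoskeleton Dye, MitoTracker Red and Annexin V Alexa Fluor 680 were imaged on a CQ1 microscope at 37°C and 5% CO2 after compound addition. Their classification by CellPathfinder machine-learning gating ran from Hoechst high-intensity objects versus normal cells, to healthy, pyknosed or fragmented nuclei among normal cells, to mitotic or apoptotic among pyknosed cells. Tubulin, mitochondrial-mass and membrane-permeability phenotypes are per cents of healthy-nucleus cells.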

[1] = 12 h, 1 µM, compound concentration 1 uM, replicate 1
[2] = 12 h, 1 µM, compound concentration 1 uM, replicate 2
[3] = 12 h, 10 µM, compound concentration 10 uM, replicate 1
[4] = 12 h, 10 µM, compound concentration 10 uM, replicate 2
[5] = 24 h, 1 µM, compound concentration 1 uM, replicate 1
[6] = 24 h, 1 µM, compound concentration 1 uM, replicate 2
[7] = 24 h, 10 µM, compound concentration 10 uM, replicate 1
[8] = 24 h, 10 µM, compound concentration 10 uM, replicate 2
[9] = 48 h, 1 µM, compound concentration 1 uM, replicate 1
[10] = 48 h, 1 µM, compound concentration 1 uM, replicate 2
[11] = 48 h, 10 µM, compound concentration 10 uM, replicate 1
[12] = 48 h, 10 µM, compound concentration 10 uM, replicate 2

SMILES: Cc1cc2c(cc1N1C(=O)c3cccc4c(CCCO)ccc(c34)C1=O)n(C)c(=O)n2C
- Population Apoptotic (%) [1]: 38%
- Population Fragmented Nuclei (%) [1]: 14%
- Population Healthy Nuclei (%) [1]: 44%
- Population Hoechst High Intensity Objects (%) [1]: 16%
- Population Membrane Permeable-Phenotype (%) [1]: 4%
- Population Mitochondria Different-Phenotype (%) [1]: 77%
- Population Mitotic Cells (%) [1]: 61%
- Population Normal (%) [1]: 83%
- Population Pyknosed Nuclei (%) [1]: 41%
- Population Tubulin-Different-Phenotype (%) [1]: 47%
- Total Cell Count [1]: 307
- Population Apoptotic (%) [2]: 12%
- Population Fragmented Nuclei (%) [2]: 5%
- Population Healthy Nuclei (%) [2]: 50%
- Population Hoechst High Intensity Objects (%) [2]: 6%
- Population Membrane Permeable-Phenotype (%) [2]: 5%
- Population Mitochondria Different-Phenotype (%) [2]: 15%
- Population Mitotic Cells (%) [2]: 87%
- Population Normal (%) [2]: 93%
- Population Pyknosed Nuclei (%) [2]: 44%
- Population Tubulin-Different-Phenotype (%) [2]: 22%
- Total Cell Count [2]: 170
- Population Apoptotic (%) [3]: 53%
- Population Fragmented Nuclei (%) [3]: 7%
- Population Healthy Nuclei (%) [3]: 43%
- Population Hoechst High Intensity Objects (%) [3]: 9%
- Population Membrane Permeable-Phenotype (%) [3]: 10%
- Population Mitochondria Different-Phenotype (%) [3]: 92%
- Population Mitotic Cells (%) [3]: 46%
- Population Normal (%) [3]: 90%
- Population Pyknosed Nuclei (%) [3]: 48%
- Population Tubulin-Different-Phenotype (%) [3]: 94%
- Total Cell Count [3]: 302
- Population Apoptotic (%) [4]: 38%
- Population Fragmented Nuclei (%) [4]: 2%
- Population Healthy Nuclei (%) [4]: 45%
- Population Hoechst High Intensity Objects (%) [4]: 4%
- Population Membrane Permeable-Phenotype (%) [4]: 11%
- Population Mitochondria Different-Phenotype (%) [4]: 82%
- Population Mitotic Cells (%) [4]: 61%
- Population Normal (%) [4]: 95%
- Population Pyknosed Nuclei (%) [4]: 51%
- Population Tubulin-Different-Phenotype (%) [4]: 96%
- Total Cell Count [4]: 359
- Population Apoptotic (%) [5]: 50%
- Population Fragmented Nuclei (%) [5]: 13%
- Population Healthy Nuclei (%) [5]: 44%
- Population Hoechst High Intensity Objects (%) [5]: 12%
- Population Membrane Permeable-Phenotype (%) [5]: 4%
- Population Mitochondria Different-Phenotype (%) [5]: 61%
- Population Mitotic Cells (%) [5]: 49%
- Population Normal (%) [5]: 87%
- Population Pyknosed Nuclei (%) [5]: 41%
- Population Tubulin-Different-Phenotype (%) [5]: 44%
- Total Cell Count [5]: 295
- Population Apoptotic (%) [6]: 13%
- Population Fragmented Nuclei (%) [6]: 5%
- Population Healthy Nuclei (%) [6]: 75%
- Population Hoechst High Intensity Objects (%) [6]: 2%
- Population Membrane Permeable-Phenotype (%) [6]: 9%
- Population Mitochondria Different-Phenotype (%) [6]: 11%
- Population Mitotic Cells (%) [6]: 86%
- Population Normal (%) [6]: 97%
- Population Pyknosed Nuclei (%) [6]: 18%
- Population Tubulin-Different-Phenotype (%) [6]: 22%
- Total Cell Count [6]: 194
- Population Apoptotic (%) [7]: 63%
- Population Fragmented Nuclei (%) [7]: 12%
- Population Healthy Nuclei (%) [7]: 54%
- Population Hoechst High Intensity Objects (%) [7]: 11%
- Population Membrane Permeable-Phenotype (%) [7]: 6%
- Population Mitochondria Different-Phenotype (%) [7]: 87%
- Population Mitotic Cells (%) [7]: 36%
- Population Normal (%) [7]: 88%
- Population Pyknosed Nuclei (%) [7]: 32%
- Population Tubulin-Different-Phenotype (%) [7]: 91%
- Total Cell Count [7]: 306
- Population Apoptotic (%) [8]: 47%
- Population Fragmented Nuclei (%) [8]: 5%
- Population Healthy Nuclei (%) [8]: 63%
- Population Hoechst High Intensity Objects (%) [8]: 3%
- Population Membrane Permeable-Phenotype (%) [8]: 3%
- Population Mitochondria Different-Phenotype (%) [8]: 71%
- Population Mitotic Cells (%) [8]: 52%
- Population Normal (%) [8]: 96%
- Population Pyknosed Nuclei (%) [8]: 30%
- Population Tubulin-Different-Phenotype (%) [8]: 90%
- Total Cell Count [8]: 377
- Population Apoptotic (%) [9]: 47%
- Population Fragmented Nuclei (%) [9]: 22%
- Population Healthy Nuclei (%) [9]: 28%
- Population Hoechst High Intensity Objects (%) [9]: 14%
- Population Membrane Permeable-Phenotype (%) [9]: 2%
- Population Mitochondria Different-Phenotype (%) [9]: 33%
- Population Mitotic Cells (%) [9]: 52%
- Population Normal (%) [9]: 85%
- Population Pyknosed Nuclei (%) [9]: 49%
- Population Tubulin-Different-Phenotype (%) [9]: 29%
- Total Cell Count [9]: 321
- Population Apoptotic (%) [10]: 33%
- Population Fragmented Nuclei (%) [10]: 14%
- Population Healthy Nuclei (%) [10]: 79%
- Population Hoechst High Intensity Objects (%) [10]: 2%
- Population Membrane Permeable-Phenotype (%) [10]: 10%
- Population Mitochondria Different-Phenotype (%) [10]: 7%
- Population Mitotic Cells (%) [10]: 66%
- Population Normal (%) [10]: 97%
- Population Pyknosed Nuclei (%) [10]: 5%
- Population Tubulin-Different-Phenotype (%) [10]: 22%
- Total Cell Count [10]: 270
- Population Apoptotic (%) [11]: 75%
- Population Fragmented Nuclei (%) [11]: 19%
- Population Healthy Nuclei (%) [11]: 64%
- Population Hoechst High Intensity Objects (%) [11]: 8%
- Population Membrane Permeable-Phenotype (%) [11]: 5%
- Population Mitochondria Different-Phenotype (%) [11]: 59%
- Population Mitotic Cells (%) [11]: 25%
- Population Normal (%) [11]: 91%
- Population Pyknosed Nuclei (%) [11]: 16%
- Population Tubulin-Different-Phenotype (%) [11]: 71%
- Total Cell Count [11]: 323
- Population Apoptotic (%) [12]: 57%
- Population Fragmented Nuclei (%) [12]: 15%
- Population Healthy Nuclei (%) [12]: 75%
- Population Hoechst High Intensity Objects (%) [12]: 3%
- Population Membrane Permeable-Phenotype (%) [12]: 3%
- Population Mitochondria Different-Phenotype (%) [12]: 41%
- Population Mitotic Cells (%) [12]: 42%
- Population Normal (%) [12]: 96%
- Population Pyknosed Nuclei (%) [12]: 9%
- Population Tubulin-Different-Phenotype (%) [12]: 79%
- Total Cell Count [12]: 482

SMILES: Cc1cn(-c2cc(NC(=O)c3ccc4c(c3)CN(c3cncnc3)C[C@@H]4C)cc(C(F)(F)F)c2)cn1
- Population Apoptotic (%) [1]: 15%
- Population Fragmented Nuclei (%) [1]: 25%
- Population Healthy Nuclei (%) [1]: 52%
- Population Hoechst High Intensity Objects (%) [1]: 20%
- Population Membrane Permeable-Phenotype (%) [1]: 5%
- Population Mitochondria Different-Phenotype (%) [1]: 6%
- Population Mitotic Cells (%) [1]: 84%
- Population Normal (%) [1]: 79%
- Population Pyknosed Nuclei (%) [1]: 22%
- Population Tubulin-Different-Phenotype (%) [1]: 4%
- Total Cell Count [1]: 536
- Population Apoptotic (%) [2]: 8%
- Population Fragmented Nuclei (%) [2]: 6%
- Population Healthy Nuclei (%) [2]: 87%
- Population Hoechst High Intensity Objects (%) [2]: 3%
- Population Membrane Permeable-Phenotype (%) [2]: 2%
- Population Mitochondria Different-Phenotype (%) [2]: 8%
- Population Mitotic Cells (%) [2]: 91%
- Population Normal (%) [2]: 96%
- Population Pyknosed Nuclei (%) [2]: 5%
- Total Cell Count [2]: 1397
- Population Apoptotic (%) [3]: 17%
- Population Fragmented Nuclei (%) [3]: 17%
- Population Healthy Nuclei (%) [3]: 62%
- Population Hoechst High Intensity Objects (%) [3]: 13%
- Population Membrane Permeable-Phenotype (%) [3]: 12%
- Population Mitochondria Different-Phenotype (%) [3]: 6%
- Population Mitotic Cells (%) [3]: 82%
- Population Normal (%) [3]: 86%
- Population Pyknosed Nuclei (%) [3]: 20%
- Population Tubulin-Different-Phenotype (%) [3]: 37%
- Total Cell Count [3]: 653
- Population Apoptotic (%) [4]: 16%
- Population Fragmented Nuclei (%) [4]: 5%
- Population Healthy Nuclei (%) [4]: 88%
- Population Hoechst High Intensity Objects (%) [4]: 4%
- Population Membrane Permeable-Phenotype (%) [4]: 5%
- Population Mitochondria Different-Phenotype (%) [4]: 24%
- Population Mitotic Cells (%) [4]: 83%
- Population Normal (%) [4]: 95%
- Population Pyknosed Nuclei (%) [4]: 5%
- Population Tubulin-Different-Phenotype (%) [4]: 40%
- Total Cell Count [4]: 1483
- Population Apoptotic (%) [5]: 23%
- Population Fragmented Nuclei (%) [5]: 16%
- Population Healthy Nuclei (%) [5]: 72%
- Population Hoechst High Intensity Objects (%) [5]: 15%
- Population Membrane Permeable-Phenotype (%) [5]: 9%
- Population Mitochondria Different-Phenotype (%) [5]: 3%
- Population Mitotic Cells (%) [5]: 76%
- Population Normal (%) [5]: 84%
- Population Pyknosed Nuclei (%) [5]: 11%
- Population Tubulin-Different-Phenotype (%) [5]: 3%
- Total Cell Count [5]: 545
- Population Apoptotic (%) [6]: 6%
- Population Fragmented Nuclei (%) [6]: 15%
- Population Healthy Nuclei (%) [6]: 81%
- Population Hoechst High Intensity Objects (%) [6]: 2%
- Population Membrane Permeable-Phenotype (%) [6]: 5%
- Population Mitochondria Different-Phenotype (%) [6]: 2%
- Population Mitotic Cells (%) [6]: 93%
- Population Normal (%) [6]: 97%
- Population Pyknosed Nuclei (%) [6]: 2%
- Population Tubulin-Different-Phenotype (%) [6]: 5%
- Total Cell Count [6]: 2221
- Population Apoptotic (%) [7]: 15%
- Population Fragmented Nuclei (%) [7]: 16%
- Population Healthy Nuclei (%) [7]: 73%
- Population Hoechst High Intensity Objects (%) [7]: 12%
- Population Membrane Permeable-Phenotype (%) [7]: 29%
- Population Mitochondria Different-Phenotype (%) [7]: 6%
- Population Mitotic Cells (%) [7]: 84%
- Population Normal (%) [7]: 87%
- Population Pyknosed Nuclei (%) [7]: 10%
- Population Tubulin-Different-Phenotype (%) [7]: 54%
- Total Cell Count [7]: 740
- Population Apoptotic (%) [8]: 8%
- Population Fragmented Nuclei (%) [8]: 12%
- Population Healthy Nuclei (%) [8]: 84%
- Population Hoechst High Intensity Objects (%) [8]: 3%
- Population Membrane Permeable-Phenotype (%) [8]: 14%
- Population Mitochondria Different-Phenotype (%) [8]: 7%
- Population Mitotic Cells (%) [8]: 91%
- Population Normal (%) [8]: 96%
- Population Pyknosed Nuclei (%) [8]: 3%
- Population Tubulin-Different-Phenotype (%) [8]: 55%
- Total Cell Count [8]: 2031
